We go through 8 compounds from ChEMBL document CHEMBL1153758, “Synthesis and anti-osteoporotic evaluation of certain 3-amino-2-hydroxypropoxyisoflavone derivatives” (Eur J Med Chem, 2009).

Series [1] deals with RAW264.7. The experiment in a line: Antiosteoporotic activity in mouse RAW264.7 cells assessed as inhibition of RANKL-stimulated osteoclastogenesis by TRAP assay. As to conditions: for EC50: read-out: ED50 (the source's name). The format is functional, cell-based. The method in brief: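 RAW 264.7 cells were seeded at 10^3 cells per well with 100 ng/mL RANKL and cultured 5 days at 37 °C in 5% CO2, with fresh RANKL-containing medium added on day 3. TRAP activity was read as conversion of 4 mmol/L α-naphthyl phosphate to α-naphthol in the presence of 2 mol/L L-tartrate, by absorbance at 405 nm.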

Series [2] deals with MADS. Nature of the series: Osteogenic effect on human MADS cells assessed as extracellular matrix calcification at 10 uM after 13 days by using alizarin red S dye. The format is functional, cell-based. The method in brief:
(§1)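 Cells were induced in osteo-induction medium (low-glucose DMEM, 10% FBS, 0.1 µM dexamethasone, 10 mM β-glycerophosphate, 100 µM L-ascorbic 2-phosphate) for 7–14 days. Compounds were added at a final 10 µM from 10 mM DMSO stocks (0.1% DMSO), with DMSO-matched controls.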

Series [3] can be described thus: Cytotoxicity against human ADSC at 10 uM after 3 days by MTT assay. As to conditions: 72 h. The method in brief: (§2)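 Compounds came from 10 mM DMSO stocks, diluted fresh in medium to a final 10 µM (0.1% DMSO), with vehicle-matched DMSO controls. After treatment, MTT ([…] in PBS) was added for 4 h. Formazan was then dissolved in DMSO for 0.5 h and read at 570 nm, expressed as % of control.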

Series [4] deals with D1. Nature of the series: Osteogenic effect on mouse D1 cells assessed as extracellular matrix calcification at 10 uM after 7 days by using alizarin red S dye. The format is functional, cell-based. A digest of the protocol: as §1
Series [5] deals with RAW264.7. Nature of the series: Cytotoxicity against mouse RAW264.7 cells at 10 uM after 3 days by MTT assay. Type of series: cell-based. As to conditions: raw264.7, 72 h. The method in brief: as §2
Series [6] deals with MC3T3-E1. Nature of the series: Osteogenic effect on mouse MC3T3-E1 cells assessed as extracellular matrix calcification at 10 uM after 12 days by using alizarin red S dye. Type of series: functional, cell-based. The method in brief: as §1
Series [7] can be described thus: Cytotoxicity against mouse D1 cells at 10 uM after 3 days by MTT assay. The format is cell-based. The settings on record: d1, 72 h. The method in brief: as §2
(In general: Formazan colour is commonly taken as a measure of viable cells.)

The nature of series [8]: Selectivity ratio for osteogenic effect of 3-(4-(3-(cyclohexylamino)-2-hydroxypropoxy)phenyl)-7-methoxy-4H-chromen-4-one on MC3T3-E1 cells to osteogenic effect of ipriflavone on MC3T3-E1 cells. Type of series: functional, Mus musculus.
Series [9] is described as follows: Selectivity ratio for osteogenic effect of 3-(3,4-dimethoxyphenyl)-7-(oxiran-2-ylmethoxy)-4H-chromen-4-one on MC3T3-E1 cells to osteogenic effect of ipriflavone on MC3T3-E1 cells. The format is functional, Mus musculus.
For series [10], the system named is adipose-derived stem cells (Homo sapiens). The experiment in a line: Cytotoxicity against human adipose-derived stem cells assessed as decrease in cell viability. The settings on record: hADSC.

Molecules are shown by their SMILES. The source made the active and inactive calls. The rule behind the calls is not given here.

Usually IC50 stands for the midpoint of a concentration-inhibition curve. `O=c1cc(-c2ccccc2)oc2cc(O)c(O)c(O)c12` [BAICALEIN]: the IC50 in series [1] was determined as 13 µM.

Turning to `COc1ccc2c(=O)c(-c3ccc(OCC4CO4)cc3)coc2c1` (stereo not given), the IC50 in [1] was 6.39 µM.

With `CC(C)Oc1ccc2c(=O)c(-c3ccccc3)coc2c1` [IPRIFLAVONE], the result in series [2] was Active. In addition, the Activity entry in [3] is recorded as “Non-toxic”.

Regarding `COc1ccc2c(=O)c(-c3ccc(OCC(O)CNC4CCCCC4)cc3)coc2c1` (stereo not given), the result in series [4], in series [6] and in series [2] was Active. For the same compound, the Activity result in [5], in series [7] and in [3] was “Non-toxic” each time. Moreover, in series [1], the EC50 was 2.28 µM. Besides, the Selectivity ratio in series [8] is 10.

Regarding `COc1ccc2c(=O)c(-c3ccc(OCC(O)CNC4CC4)cc3)coc2c1` (stereo not given), the IC50 in series [1] was 4.85 µM.

As to `O=C(c1ccc(OCCN2CCCCC2)cc1)c1c(-c2ccc(O)cc2)sc2cc(O)ccc12` [RALOXIFENE], the result in series [2] was Active. The Activity entry in [3] is “Non-toxic”.

With `COc1ccc(-c2coc3cc(OCC(O)CNC4CCCCC4)ccc3c2=O)cc1OC` (stereo not given), the IC50 in series [1] turned out to be 4.17 µM.

Take `COc1ccc(-c2coc3cc(OCC4CO4)ccc3c2=O)cc1OC` (stereo not given): the Selectivity ratio in series [9] is given as 10. Further, the outcome in series [4], in [6] and in [2] was Active. Further, the Activity result in [5] is on record as “Non-toxic”; in series [10] it was 60%; in [7], “Non-toxic”. In series [1], the IC50 is 0.56 µM. Moreover, the EC50 in [1] turned out to be 0.56 µM.
